Series [1] is described as follows: Drug metabolism in PMA-stimulated mouse RAW264.7 cells assessed as auto-oxidation by measuring 4''-O-methyl-7-norcyclopentadione formation at 10 uM after 30 mins by LC-MS analysis. As to conditions: raw264.7, 0.5 h. Format: ADME, cell-based. The method, boiled down: (§1)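 RAW264.7 cells grown in DMEM with 10% FBS, seeded at 400 000 cells/well and attached overnight. They got PMA (stimulated lines) or EtOH vehicle for 5 min, then the test compound at 10 μM for 30 min. Supernatants were extracted on HLB cartridges, eluted with MeOH, dried under N2 and redissolved in MeCN/H2O 1:1. Analysis was negative-ion ESI LC-MS/MS in SRM mode.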

Series [2] is described as follows: Drug level treated with demethoxy curcumin assessed as horseradish peroxidase-mediated oxidation at 50 uM after 1 hr in presence of H2O2 by LC-MS analysis. Type of series: ADME. Conditions: armoracia rusticana. The method, boiled down:
(§2)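 HRP/H2O2 oxidation in 1 mL of 20 mM NH4OAc, pH 8, with 50 μM curcuminoid and 2.5 × 10−6 U horseradish peroxidase. H2O2 (40 μM) started the reaction, which ran 1 h at 37 °C. An aliquot was injected directly for negative-ion LC-MS.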

Series [3] is described as follows: Drug metabolism assessed as horseradish peroxidase-mediated oxidation by measuring bisdemethoxy-7-Norcyclopentadione formation at 50 uM after 1 hr in presence of H2O2 by LC-MS analysis. Format: ADME. As to conditions: armoracia rusticana. The procedure, abridged: as §2
A short description of series [4]: Drug level treated with deuterated-demethoxy curcumin assessed as horseradish peroxidase-mediated oxidation at 50 uM after 1 hr in presence of H2O2 by LC-MS analysis. As to conditions: armoracia rusticana. Type of series: ADME. The method, boiled down:
as §2

The nature of series [5]: Drug level in mouse RAW264.7 cells treated with 4'-O-methylcurcumin at 10 uM after 30 mins by LC-MS analysis. Format: ADME, cell-based. Conditions: raw264.7, 0.5 h. The method, boiled down:
as §1

The nature of series [6]: Drug level in PMA-stimulated mouse RAW264.7 cells treated with 4'-O-methylcurcumin at 10 uM after 30 mins by LC-MS analysis. Format: ADME, cell-based. As to conditions: raw264.7, 0.5 h. The method, boiled down: as §1
Series [7] is described as follows: Drug metabolism assessed as horseradish peroxidase-mediated oxidation by measuring demethoxy-7-Norcyclopentadione formation at 50 uM after 1 hr in presence of H2O2 by LC-MS analysis. As to conditions: armoracia rusticana. Format: ADME. The method, boiled down:
as §2

Series [8] can be described thus: Drug metabolism assessed as horseradish peroxidase-mediated oxidation by measuring deuterated-demethoxy-7-Norcyclopentadione formation at 50 uM after 1 hr in presence of H2O2 by LC-MS analysis. Conditions: armoracia rusticana. Format: ADME. The procedure, abridged: as §2
Series [9] can be described thus: Drug metabolism assessed as auto-oxidation by measuring 7-Norcyclopentadione formation at 50 uM by LC-MS analysis.
Series [10] can be described thus: Drug metabolism in pH 7.4 buffer containing 50% H218O assessed as auto-oxidation by measuring 7-Norcyclopentadione formation at 50 uM by LC-MS analysis. The procedure, abridged:
(§3)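 Oxygen-18 labelling in 200 μL of 20 mM NH4HCO3, pH 7.4, made with a 1:1 mix of H2O and H218O (97%). Curcumin was added at 50 μM and incubated 1 h at 37 °C. Aliquots went to negative-ion LC-MS without extraction.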

Series [11] can be described thus: Drug metabolism in pH 7.4 buffer assessed as auto-oxidation by measuring 7-Norcyclopentadione formation at 50 uM by LC-MS analysis.
A short description of series [12]: Drug metabolism in PMA-stimulated mouse RAW264.7 cells assessed as auto-oxidation by measuring 7-Norcyclopentadione formation at 10 uM after 30 mins by LC-MS analysis. Type of series: ADME, cell-based. Conditions: raw264.7, 0.5 h. The method, boiled down: as §1
The nature of series [13]: Drug level treated with curcumin at 50 uM by LC-MS analysis. Format: physicochemical.
The nature of series [14]: Drug level in pH 7.4 buffer containing 50% H218O treated with curcumin at 50 uM by LC-MS analysis. Format: physicochemical. Conditions: pH 7.4, 50 µM. The method, boiled down:
as §3

Series [15] in a line: Drug metabolism in pH 7.4 buffer treated with curcumin at 50 uM by LC-MS analysis.
Series [16] in a line: Drug level in mouse RAW264.7 cells treated with curcumin at 10 uM after 30 mins by LC-MS analysis. Type of series: ADME, cell-based. Conditions: raw264.7, 0.5 h. The method, boiled down: as §1
A short description of series [17]: Drug level in PMA-stimulated mouse RAW264.7 cells treated with curcumin at 10 uM after 30 mins by LC-MS analysis. Conditions: raw264.7, 0.5 h. Type of series: ADME, cell-based. The procedure, abridged: as §1

Our source for the Drug metabolism values is ChEMBL document CHEMBL4382272, “A Curcumin Degradation Product, 7-Norcyclopentadione, Formed by Aryl Migration and Loss of a Carbon from the Heptadienedione Chain” (J Nat Prod, 2018).

In the case of `COc1cc(/C=C/C(=O)/C=C(O)/C=C/c2ccc(OC)c(OC)c2)ccc1O`, the Drug metabolism entry in [1] is “Metabolite_Detected”. `COc1cc(C2C(O)=CC(=O)C2C(O)c2ccc(O)cc2)ccc1O` (configuration not stated): the Drug metabolism entry in [2] is listed as “Metabolite_Detected”. As for `O=C(/C=C/c1ccc(O)cc1)CC(=O)/C=C/c1ccc(O)cc1` [BISDEMETHOXYCURCUMIN], the Drug metabolism result in series [3] is “Metabolite_Notdetected”. In the case of `[2H]c1c([2H])c(C(O)C2C(=O)C=C(O)C2c2ccc(O)c(OC)c2)c([2H])c([2H])c1O` (configuration not stated), in series [4], the Drug metabolism entry was “Metabolite_Detected”. `COc1cc(C2C(O)=CC(=O)C2C(O)c2ccc(OC)c(OC)c2)ccc1O` (configuration not stated): the Drug metabolism result in series [5] and in [6] was “Metabolite_Detected” each time. Take `COc1cc(/C=C/C(=O)CC(=O)/C=C/c2ccc(O)cc2)ccc1O`: the Drug metabolism result in series [7] is listed as “Metabolite_Detected”.

In the case of `[2H]c1c([2H])c(/C=C/C(=O)CC(=O)/C=C/c2ccc(O)c(OC)c2)c([2H])c([2H])c1O`, in [8], the Drug metabolism entry was “Metabolite_Detected”. As to `COc1cc(/C=C/C(=O)CC(=O)/C=C/c2ccc(O)c(OC)c2)ccc1O` [CURCUMIN], the Drug metabolism entry in series [9] is recorded as “Metabolite detected”; in [10], “Metabolite detected”; in series [11] it was “Metabolite detected”; in [12], “Metabolite_Detected”. On to `COc1cc(C(O)C2C(=O)C=C(O)C2c2ccc(O)c(OC)c2)ccc1O` (configuration not stated), for which the Drug metabolism entry in [13] is on record as “Metabolite_Detected”; in [14], “Metabolite_Detected”; in [15], “Metabolite detected”; in series [16], “Metabolite_Detected”; in series [17], “Metabolite_Detected”.
